Values after ≈ are worked out from the molar mass of the structure shown. Each block holds one molecule with its values, some of them ahead of it.
Tests used:
Bacillus subtilis [1] = assay: Antibacterial activity against Bacillus subtilis at 25 ug/ml incubated for 24 hrs by agar well diffusion method; assay type: functional; settings: read-out: DIZ
Procedure, shortened: (§1)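 Bacteria grown in nutrient broth at 37 °C for 24 h, then subcultured at room temperature. Compounds dissolved in DMSO at 5 mg mL⁻¹ and 5–20 µL added to 6 mm wells, giving 25, 50, 75, 100 µg per well. Gentamicin was the positive control and DMSO the negative control. Plates held at 37 °C for 24 h, then inhibition zone diameter (mm) measured. Values are means of three determinations.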

Candida albicans [2] = assay: Antifungal activity against Candida albicans at 75 ug/ml incubated for 48 hrs by agar well diffusion method; assay type: functional; settings: read-out: DIZ
Procedure, shortened: (§2)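 Compounds dissolved in DMSO at 5 mg mL⁻¹ and 5–20 µL added to 6 mm wells, giving 25, 50, 75, 100 µg per well. Bavistin was the positive control and DMSO the negative control. Plates incubated at 28 °C for 48 h, then inhibition zone diameter (mm) measured. Values are means of three determinations.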

Klebsiella pneumoniae [3] = assay: Antibacterial activity against Klebsiella pneumoniae at 75 ug/ml incubated for 24 hrs by agar well diffusion method; assay type: functional; settings: read-out: DIZ; procedure, shortened: as §1
Bacillus subtilis [4] = assay: Antibacterial activity against Bacillus subtilis at 50 ug/ml incubated for 24 hrs by agar well diffusion method; assay type: functional; settings: read-out: DIZ; procedure, shortened: as §1
Aspergillus niger [5] = assay: Antifungal activity against Aspergillus niger at 50 ug/ml incubated for 48 hrs by agar well diffusion method; assay type: functional; settings: read-out: DIZ; procedure, shortened: as §2
Staphylococcus aureus [6] = assay: Antibacterial activity against Staphylococcus aureus at 25 ug/ml incubated for 24 hrs by agar well diffusion method; assay type: functional; settings: read-out: DIZ; procedure, shortened: as §1
Staphylococcus aureus [7] = assay: Antibacterial activity against Staphylococcus aureus at 50 ug/ml incubated for 24 hrs by agar well diffusion method; assay type: functional; settings: read-out: DIZ; procedure, shortened: as §1
Candida albicans [8] = assay: Antifungal activity against Candida albicans at 25 ug/ml incubated for 48 hrs by agar well diffusion method; assay type: functional; settings: read-out: DIZ; procedure, shortened: as §2
Fusarium oxysporum [9] = assay: Antifungal activity against Fusarium oxysporum at 75 ug/ml incubated for 48 hrs by agar well diffusion method; assay type: functional; settings: read-out: DIZ; procedure, shortened: as §2
Aspergillus niger [10] = assay: Antifungal activity against Aspergillus niger at 100 ug/ml incubated for 48 hrs by agar well diffusion method; assay type: functional; settings: read-out: DIZ; procedure, shortened: as §2
Klebsiella pneumoniae [11] = assay: Antibacterial activity against Klebsiella pneumoniae at 50 ug/ml incubated for 24 hrs by agar well diffusion method; assay type: functional; settings: read-out: DIZ; procedure, shortened: as §1
Aspergillus niger [12] = assay: Antifungal activity against Aspergillus niger at 25 ug/ml incubated for 48 hrs by agar well diffusion method; assay type: functional; settings: read-out: DIZ; procedure, shortened: as §2
Candida albicans [13] = assay: Antifungal activity against Candida albicans incubated for 48 to 72 hrs by microdilution method; assay type: functional
Procedure, shortened: (§3)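 Sabouraud agar plates inoculated with fungal suspension at 10⁵ CFU mL⁻¹ plus serially diluted compounds and bavistin reference, both in DMSO. Incubated at 25 °C for 48–72 h. MIC is the lowest concentration completely inhibiting growth. Values are means of three determinations.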

Bacillus subtilis [14] = assay: Antibacterial activity against Bacillus subtilis at 100 ug/ml incubated for 24 hrs by agar well diffusion method; assay type: functional; settings: read-out: DIZ; procedure, shortened: as §1
Fusarium oxysporum [15] = assay: Antifungal activity against Fusarium oxysporum at 25 ug/ml incubated for 48 hrs by agar well diffusion method; assay type: functional; settings: read-out: DIZ; procedure, shortened: as §2
Escherichia coli [16] = assay: Antibacterial activity against Escherichia coli at 25 ug/ml incubated for 24 hrs by agar well diffusion method; assay type: functional; settings: read-out: DIZ; procedure, shortened: as §1
Erythrocyte = assay: Anti-inflammatory activity in human RBC assessed as inhibition of hypotonic solution-induced hemolysis after 10 mins by spectrophotometric method; assay type: functional, cell-based
Procedure, shortened: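 Human blood (heparinized) washed with 0.9% saline, packed cells made into a 40% v/v stock in isotonic phosphate buffer (154 mM NaCl, 10 mM sodium phosphate, pH 7.4). Stock RBC mixed with hypotonic buffer (50 mM NaCl, 10 mM phosphate, pH 7.4) plus sample at 20–100 µg mL⁻¹.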

Bacillus subtilis [17] = assay: Antibacterial activity against Bacillus subtilis incubated for 24 hrs by microdilution method; assay type: functional
Klebsiella pneumoniae [18] = assay: Antibacterial activity against Klebsiella pneumoniae at 25 ug/ml incubated for 24 hrs by agar well diffusion method; assay type: functional; settings: read-out: DIZ; procedure, shortened: as §1
Escherichia coli [19] = assay: Antibacterial activity against Escherichia coli at 75 ug/ml incubated for 24 hrs by agar well diffusion method; assay type: functional; settings: read-out: DIZ; procedure, shortened: as §1
Fusarium oxysporum [20] = assay: Antifungal activity against Fusarium oxysporum at 50 ug/ml incubated for 48 hrs by agar well diffusion method; assay type: functional; settings: read-out: DIZ; procedure, shortened: as §2
Klebsiella pneumoniae [21] = assay: Antibacterial activity against Klebsiella pneumoniae incubated for 24 hrs by microdilution method; assay type: functional
Escherichia coli [22] = assay: Antibacterial activity against Escherichia coli at 50 ug/ml incubated for 24 hrs by agar well diffusion method; assay type: functional; settings: read-out: DIZ; procedure, shortened: as §1
Fusarium oxysporum [23] = assay: Antifungal activity against Fusarium oxysporum at 100 ug/ml incubated for 48 hrs by agar well diffusion method; assay type: functional; settings: read-out: DIZ; procedure, shortened: as §2
Klebsiella pneumoniae [24] = assay: Antibacterial activity against Klebsiella pneumoniae at 100 ug/ml incubated for 24 hrs by agar well diffusion method; assay type: functional; settings: read-out: DIZ; procedure, shortened: as §1
Staphylococcus aureus [25] = assay: Induction of cell membrane damage in Staphylococcus aureus assessed as cell content leakage at MIC by spectrophotometric method; assay type: functional, organism-based; settings: TDE = time-dependent effect
Procedure, shortened: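 Log-phase S. aureus inoculated into 0.1% sterile peptone water, with an untreated control, and held at 37 °C for 0, 30, 60 and 120 min. 1 mL of broth centrifuged and supernatant OD read at 260 nm to measure released DNA. Run in triplicate, repeated three times.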

Escherichia coli [26] = assay: Antibacterial activity against Escherichia coli incubated for 24 hrs by microdilution method; assay type: functional
Staphylococcus aureus [27] = assay: Antibacterial activity against Staphylococcus aureus at 100 ug/ml incubated for 24 hrs by agar well diffusion method; assay type: functional; settings: read-out: DIZ; procedure, shortened: as §1
Candida albicans [28] = assay: Antifungal activity against Candida albicans at 50 ug/ml incubated for 48 hrs by agar well diffusion method; assay type: functional; settings: read-out: DIZ; procedure, shortened: as §2
Fusarium oxysporum [29] = assay: Antifungal activity against Fusarium oxysporum incubated for 48 to 72 hrs by microdilution method; assay type: functional; procedure, shortened: as §3
Aspergillus niger [30] = assay: Antifungal activity against Aspergillus niger incubated for 48 to 72 hrs by microdilution method; assay type: functional; procedure, shortened: as §3
Aspergillus niger [31] = assay: Antifungal activity against Aspergillus niger at 75 ug/ml incubated for 48 hrs by agar well diffusion method; assay type: functional; settings: read-out: DIZ; procedure, shortened: as §2
Staphylococcus aureus [32] = assay: Antibacterial activity against Staphylococcus aureus incubated for 24 hrs by microdilution method; assay type: functional
Escherichia coli [33] = assay: Antibacterial activity against Escherichia coli at 100 ug/ml incubated for 24 hrs by agar well diffusion method; assay type: functional; settings: read-out: DIZ; procedure, shortened: as §1
Candida albicans [34] = assay: Antifungal activity against Candida albicans at 100 ug/ml incubated for 48 hrs by agar well diffusion method; assay type: functional; settings: read-out: DIZ; procedure, shortened: as §2
Staphylococcus aureus [35] = assay: Antibacterial activity against Staphylococcus aureus at 75 ug/ml incubated for 24 hrs by agar well diffusion method; assay type: functional; settings: read-out: DIZ; procedure, shortened: as §1
Bacillus subtilis [36] = assay: Antibacterial activity against Bacillus subtilis at 75 ug/ml incubated for 24 hrs by agar well diffusion method; assay type: functional; settings: read-out: DIZ; procedure, shortened: as §1

- MIC (Candida albicans [13]): 19 µg/mL (≈ 38.1 µM)
- MIC (Bacillus subtilis [17]): 17 µg/mL (≈ 34.1 µM)
- MIC (Klebsiella pneumoniae [21]): 20 µg/mL (≈ 40.1 µM)
- MIC (Escherichia coli [26]): 16 µg/mL (≈ 32.1 µM)
- MIC (Fusarium oxysporum [29]): 21 µg/mL (≈ 42.1 µM)
- MIC (Aspergillus niger [30]): 20 µg/mL (≈ 40.1 µM)
- MIC (Staphylococcus aureus [32]): 18 µg/mL (≈ 36.1 µM)
SMILES: CC(C)(C)OC(=O)N[C@@H](Cc1c[nH]c2ccccc12)C(=O)Oc1ccc2c(=O)c3ccccc3oc2c1
- zone of inhibition at 25 µg/mL (Bacillus subtilis [1]): 23 mm
- zone of inhibition at 75 µg/mL (Candida albicans [2]): 37 mm
- zone of inhibition at 75 µg/mL (Klebsiella pneumoniae [3]): 36 mm
- zone of inhibition at 50 µg/mL (Bacillus subtilis [4]): 29 mm
- zone of inhibition at 50 µg/mL (Aspergillus niger [5]): 31 mm
- zone of inhibition at 25 µg/mL (Staphylococcus aureus [6]): 22 mm
- zone of inhibition at 50 µg/mL (Staphylococcus aureus [7]): 29 mm
- zone of inhibition at 25 µg/mL (Candida albicans [8]): 24 mm
- zone of inhibition at 75 µg/mL (Fusarium oxysporum [9]): 35 mm
- zone of inhibition at 100 µg/mL (Aspergillus niger [10]): 44 mm
- zone of inhibition at 50 µg/mL (Klebsiella pneumoniae [11]): 29 mm
- zone of inhibition at 25 µg/mL (Aspergillus niger [12]): 24 mm
- zone of inhibition at 100 µg/mL (Bacillus subtilis [14]): 39 mm
- zone of inhibition at 25 µg/mL (Fusarium oxysporum [15]): 21 mm
- zone of inhibition at 25 µg/mL (Escherichia coli [16]): 24 mm
- IC50 (Erythrocyte): 24 µg/mL (≈ 48.1 µM)
- zone of inhibition at 25 µg/mL (Klebsiella pneumoniae [18]): 22 mm
- zone of inhibition at 75 µg/mL (Escherichia coli [19]): 37 mm
- zone of inhibition at 50 µg/mL (Fusarium oxysporum [20]): 30 mm
- zone of inhibition at 50 µg/mL (Escherichia coli [22]): 30 mm
- zone of inhibition at 100 µg/mL (Fusarium oxysporum [23]): 40 mm
- zone of inhibition at 100 µg/mL (Klebsiella pneumoniae [24]): 41 mm
- Activity (Staphylococcus aureus [25]): Tde
- zone of inhibition at 100 µg/mL (Staphylococcus aureus [27]): 40 mm
- zone of inhibition at 50 µg/mL (Candida albicans [28]): 31 mm
- zone of inhibition at 75 µg/mL (Aspergillus niger [31]): 36 mm
- zone of inhibition at 100 µg/mL (Escherichia coli [33]): 41 mm
- zone of inhibition at 100 µg/mL (Candida albicans [34]): 42 mm
- zone of inhibition at 75 µg/mL (Staphylococcus aureus [35]): 35 mm
- zone of inhibition at 75 µg/mL (Bacillus subtilis [36]): 33 mm

- MIC (Candida albicans [13]): 28 µg/mL
- MIC (Bacillus subtilis [17]): 25 µg/mL
- MIC (Klebsiella pneumoniae [21]): 26 µg/mL
- MIC (Escherichia coli [26]): 24 µg/mL
- MIC (Fusarium oxysporum [29]): 28 µg/mL
- MIC (Aspergillus niger [30]): 27 µg/mL
- MIC (Staphylococcus aureus [32]): 26 µg/mL
SMILES: Cl.O=C(Oc1ccc2c(=O)c3ccccc3oc2c1)[C@@H]1CCCN1
- zone of inhibition at 25 µg/mL (Bacillus subtilis [1]): 18 mm
- zone of inhibition at 75 µg/mL (Candida albicans [2]): 27 mm
- zone of inhibition at 75 µg/mL (Klebsiella pneumoniae [3]): 33 mm
- zone of inhibition at 50 µg/mL (Bacillus subtilis [4]): 26 mm
- zone of inhibition at 50 µg/mL (Aspergillus niger [5]): 24 mm
- zone of inhibition at 25 µg/mL (Staphylococcus aureus [6]): 20 mm
- zone of inhibition at 50 µg/mL (Staphylococcus aureus [7]): 27 mm
- zone of inhibition at 25 µg/mL (Candida albicans [8]): 16 mm
- zone of inhibition at 75 µg/mL (Fusarium oxysporum [9]): 29 mm
- zone of inhibition at 100 µg/mL (Aspergillus niger [10]): 33 mm
- zone of inhibition at 50 µg/mL (Klebsiella pneumoniae [11]): 28 mm
- zone of inhibition at 25 µg/mL (Aspergillus niger [12]): 17 mm
- zone of inhibition at 100 µg/mL (Bacillus subtilis [14]): 37 mm
- zone of inhibition at 25 µg/mL (Fusarium oxysporum [15]): 20 mm
- zone of inhibition at 25 µg/mL (Escherichia coli [16]): 20 mm
- IC50 (Erythrocyte): 36 µg/mL
- zone of inhibition at 25 µg/mL (Klebsiella pneumoniae [18]): 18 mm
- zone of inhibition at 75 µg/mL (Escherichia coli [19]): 32 mm
- zone of inhibition at 50 µg/mL (Fusarium oxysporum [20]): 24 mm
- zone of inhibition at 50 µg/mL (Escherichia coli [22]): 25 mm
- zone of inhibition at 100 µg/mL (Fusarium oxysporum [23]): 35 mm
- zone of inhibition at 100 µg/mL (Klebsiella pneumoniae [24]): 38 mm
- Activity (Staphylococcus aureus [25]): Tde
- zone of inhibition at 100 µg/mL (Staphylococcus aureus [27]): 35 mm
- zone of inhibition at 50 µg/mL (Candida albicans [28]): 22 mm
- zone of inhibition at 75 µg/mL (Aspergillus niger [31]): 30 mm
- zone of inhibition at 100 µg/mL (Escherichia coli [33]): 39 mm
- zone of inhibition at 100 µg/mL (Candida albicans [34]): 34 mm
- zone of inhibition at 75 µg/mL (Staphylococcus aureus [35]): 31 mm
- zone of inhibition at 75 µg/mL (Bacillus subtilis [36]): 32 mm
